According to article PMC3574193 (Journal of medicinal chemistry, 2013):
Entries after “also recorded” stand apart in the source; their conditions may differ.

Tests used:
[1] = Preliminary half-life studies in rats; assay type: in vivo; conditions: data not shown
[2] = cited from earlier work
[3] = biological target: T1, human Trx W31A mutant (Homo sapiens, UniProt P10599, W31A); assay: In vitro thioredoxin activity assay with W31A mutant; assay type: biochemical; conditions: W31A mutant of human Trx
T1 sequence (P10599 1-105 W31A): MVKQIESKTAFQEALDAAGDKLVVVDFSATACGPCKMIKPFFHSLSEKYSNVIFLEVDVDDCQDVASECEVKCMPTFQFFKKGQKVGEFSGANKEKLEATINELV
Procedure, shortened: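 Pre-reduced enzyme was desalted by spin column, quantified by A280 and used within 2 h. It was reacted with test compound, 10 µM each, in 0.1 M phosphate-citrate pH 6.0 at room temperature. Aromatic product accumulation was fitted exponentially for kinh/Ki.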

[4] = biological target: T2, extracellular TG2 in T84 enterocytic cells (Homo sapiens, UniProt P21980); assay: Trx-mediated TG2 activation in T84 enterocytic cells; assay type: cell-based; conditions: 25 µM ERW1041E
T2 sequence (P21980 1-687): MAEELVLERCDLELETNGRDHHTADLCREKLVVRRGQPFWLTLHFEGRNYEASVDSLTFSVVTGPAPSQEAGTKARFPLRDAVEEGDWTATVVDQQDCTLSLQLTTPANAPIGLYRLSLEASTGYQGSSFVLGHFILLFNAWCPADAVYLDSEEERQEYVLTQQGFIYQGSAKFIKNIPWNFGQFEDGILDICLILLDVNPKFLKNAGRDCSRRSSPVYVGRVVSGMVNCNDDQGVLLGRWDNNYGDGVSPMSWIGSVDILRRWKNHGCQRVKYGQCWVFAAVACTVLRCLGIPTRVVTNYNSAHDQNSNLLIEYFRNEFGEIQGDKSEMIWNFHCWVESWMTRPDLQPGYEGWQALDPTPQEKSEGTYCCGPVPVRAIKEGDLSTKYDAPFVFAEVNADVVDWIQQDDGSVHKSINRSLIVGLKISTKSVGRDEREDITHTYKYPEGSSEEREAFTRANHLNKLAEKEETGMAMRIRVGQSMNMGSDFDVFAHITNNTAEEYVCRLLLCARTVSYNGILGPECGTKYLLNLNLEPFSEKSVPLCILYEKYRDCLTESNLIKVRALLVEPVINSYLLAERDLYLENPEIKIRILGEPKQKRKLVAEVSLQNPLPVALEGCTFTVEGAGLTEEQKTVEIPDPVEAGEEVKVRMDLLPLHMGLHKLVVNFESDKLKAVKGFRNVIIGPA

Question: Which results are given for `CCC(C)SSc1ncc[nH]1` (stereo not shown) [Compound 1, 2-(sec-butyldisulfanyl)-1H-imidazole]?
Answer: half-life in rats [1]: short half-life; half-life in humans [2]: extremely short half-life

Question: Which “kinh/Ki with W31A Trx” value [3] does the source give for `CCC(C)SSc1nc2ccccc2[nH]1` (stereo not shown) [Compound 14, 2-(sec-butyldisulfanyl)-1H-benzo[d]imidazole] here?
Answer: 23700 M⁻¹ s⁻¹

Question: With `O=C(NC[C@@H]1CC(Br)=NO1)[C@@H]1CCCN1C(=O)OCc1cnc2ccccc2c1` [ERW1041E, (S)-quinolin-3-ylmethyl 2-((((S)-3-bromo-4,5-dihydroisoxazol-5-yl)methyl)carbamoyl)pyrrolidine-1-carboxylate] as the compound, how does the “effect on Trx mediated 5BP incorporation” value [4] read?
Answer: fully suppressed; also recorded: completely blocked
